# This is a sample that favours compounds with a hit; in the whole collection about 2.6% have one here.
# Yeast life ext – yeast lifespan extension; S. cerevisiae growth with nicotinamide, OD615; deaD strain in restrictive glucose medium; inhibition of the nicotinamide effect, % at 10 µM; 130,000 tested, 0.68% active; AID 775;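 active = inhibition above a set limit, placed 3 SD over the median of all compounds, cut at about 26% in these data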;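 note: 0% = nicotinamide-treated wells and 100% = cells grown without nicotinamide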
#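 System: DeaD-strain S. cerevisiae / Buffer or medium: CSMM-D, restrictive glucose (dextrose) synthetic minimal medium / Probe or stimulus: nicotinamide, 1.5 mM, co-present with compound / Compound: one concentration, 10 µM, DMSO 0.25% / Incubation: 48 h compound exposure at 30 °C, humidified / Technique: optical density (absorbance) at 615 nm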
# BB579 growth dn – yeast BB579 growth reduction in restrictive medium; S. cerevisiae BB579 growth, OD615, 48 h; inhibition, % at 10 µM; 140,000 tested, 0.51% active; AID 804;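 active = inhibition above a set limit, 3 SD over the mean compound inhibition, cut at about 44% in these data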
#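 Assay system: S. cerevisiae DeaD strain BB579 yeast. Medium: CSMM-D restrictive synthetic medium containing dextrose (glucose). Times: 4 h cell preincubation, 48 h compound exposure, 30 °C humidified. Signal: OD615 turbidity measurement. Benchmarks: positive control amphotericin B 10 µg/mL.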
# RAM inhibit – blocks the yeast RAM network; S. cerevisiae dse1pr::URA3 reporter, 5-FOA growth OD615, 2 d; analog-sensitive cbk1-as2 kinase mutant strain; inhibition, % at 50 µM; 190,000 tested, 1.8% active; AID 868;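 active = inhibition above a set limit, 3 SD over mean compound inhibition, cut at about 8.4% in these data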;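 note: 0% = DMSO-only wells with no growth and 100% = 10 µM 1-NA-PP1 full growth; inhibition rescues growth on 5-FOA so higher OD means more RAM inhibition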
# Numbers without * were called inactive; / = no result given.
SMILES,Yeast life ext,BB579 growth dn,RAM inhibit
CCOC(=O)c1cnc(-n2nc(C)cc2C)nc1NC,-23,-10,-1
O=C(CCNC(=O)Cn1ccc2ccccc2c1=O)NCCN1CCN(c2cccc(Cl)c2)CC1,-6,-22,0
C=CCn1c(C2CCCCC2)n[nH]c1=S,/,/,2
CCCCn1c(N)c(C(=S)NC(=O)CC(C)(C)C)c(=O)n(C)c1=O,-3,-6,0
COc1ccccc1/C=C/C(=O)OCc1nc2ccccc2c(=O)[nH]1,/,/,1
Cc1nn(CCCC(=O)Nc2cc(Oc3ccccc3)cc([N+](=O)[O-])c2)c(C)c1[N+](=O)[O-],1,-9,6
Cc1ccc(N(CC(N)=O)C2SC(=O)N(Cc3ccccc3)C2=O)cc1 (stereo not drawn),-5,-23,9.4*
Cc1cccc(Oc2sc(C(=O)c3ccccc3)c(N)c2C#N)c1,-17,-45,6
CCOC(=O)c1cnc(-n2nc(C)cc2C)nc1NC1CCCCC1,-13,98*,-2
COC(=O)c1ccccc1NC(=O)NCc1c(C)nn(C)c1C,/,/,0
COc1cccc(/C=C2\C(=O)N(c3cccc(C)c3)C(=O)c3ccccc32)c1,48*,-10,3
CC(C)Cc1ccc(C(C)C(=O)OCC(=O)c2c[nH]c3ccccc23)cc1 (stereo not drawn),-5,-27,10*
Cc1ccccc1C(=O)NNC(=O)/C=C/c1ccccc1,/,/,1
O=C(CC12CC3CC(CC(C3)C1)C2)NC(=S)NCc1ccccc1,8,-29,9.4*
Clc1ccc(CSc2cc3c(nn2)-c2ccccc2CC3)cc1Cl,-5,-33,10*
CCN1C(=O)C(CC(=O)Nc2ccc(Br)cc2)N(CCCc2ccccc2)C1=S (stereo not drawn),-16,-42,11*
Cc1ccc(NC(=O)OCc2cc(-c3ccccc3)on2)cc1,/,/,9.9*
CN1CCN(CC(=O)Nc2ccc(Cl)cc2Cl)CC1,40*,-25,1
O=C(Nc1cccc(Cl)c1)C1C2CCC3C(CCC21)C3(Cl)Cl (stereo not drawn),-1,-8,1
O=C(N/N=C/C=C/c1ccccc1)NC1CCCCC1,/,/,0
CCOC(=O)c1c(C)[nH]c(C)c1C(=O)COC(=O)c1cccc(S(=O)(=O)N(CC)CC)c1,-3,-48,4
Cc1nonc1CC(=O)N1CCCC(C(=O)c2cccc(C(F)(F)F)c2)C1 (stereo not drawn),/,/,1
COc1ccc(-c2cc(C)nc3c(-c4ccccc4)cnn23)cc1,/,/,9.0*
Cc1ccc(Nc2nc(CSc3nnc(-c4cccs4)o3)cs2)cc1,-4,-30,5
CCOc1ccc(C(=O)Nc2ccc(NC(=O)c3cccs3)cc2)cc1[N+](=O)[O-],1,-22,10*
SMILES,Yeast life ext,BB579 growth dn,RAM inhibit
CCCn1c(NC(=O)C2COc3ccccc3O2)nc2ccccc21 (stereo not drawn),-12,-61,8.6*
C=CCn1c(SCC(=O)N2CCc3ccccc3C2)nc2sc(C)cc2c1=O,-8,-29,1
Cn1cc(C(=O)N/N=C/C2=C(N3CCOCC3)C(=C\c3ccccc3)/CC2)ccc1=O,3,-32,-1
O=C(NCc1ccccc1)c1cccc(COc2cccc(Cl)c2)c1,-11,-34,9.2*
COc1ccc(S(=O)(=O)n2ccc(-c3cnc(-c4ccccc4)s3)n2)cc1,-9,-40,9.3*
Cc1ccc(NC(=O)c2oc3ccc(S(=O)(=O)N4CCOCC4)cc3c2C)c(C)c1,/,/,9.4*
Cc1csc(SC(C)C(=O)Nc2ccc(Cl)cn2)n1 (stereo not drawn),-4,-29,2
COc1ccc(Cn2nnnc2C(C(C)C)N2CCc3ccccc32)cc1 (stereo not drawn),8,-7,11*
CCN(C(=O)COC(=O)C1CCN(S(=O)(=O)c2cccs2)CC1)c1ccccc1,/,/,-1
COc1ccc(C2C(C(=O)c3ccco3)=C(O)C(=O)N2c2nnc(C)s2)cc1 (stereo not drawn),/,/,0
CCN1C(=O)/C(=C\c2ccco2)C(C(=O)OC)=C1C,-31,-25,0
CN(C)C(=O)C1C2NC(=S)N(c3cccc(Cl)c3)C1(C)Oc1ccc(Cl)cc12 (stereo not drawn),/,/,2
CCCOc1ccc(NC(=O)CC2C(=O)N(C)C(=S)N2Cc2cccs2)cc1 (stereo not drawn),/,-30,1
CN(Cc1ccccc1)C(=O)c1nn2cccnc2c1Cl,/,/,-1
CCOc1ccc(NC(=O)c2cc(SC)ccc2Cl)cc1,0,-14,2
O=c1c2cc(N3CCOCC3)ccc2[nH]c(=S)n1Cc1ccccn1,0,-5,2
COC(=O)C(Cc1ccc(OC(=O)c2ccccc2C)cc1)N1Cc2ccccc2C1=O (stereo not drawn),-2,-67,8.9*
COC(=O)C(=O)/C=C(\O)c1ccc(C)cc1,73*,-20,-2
O=C(c1ccccc1)c1nn(-c2ccc(Cl)cc2)c(=O)cc1C(F)(F)F,32*,-14,5
CC(C)CNC(=O)c1cccc(NC(=O)CSc2ccc(Cl)cc2)c1,10,-46,9.8*
CCn1c(SCC(=O)Nc2oc(-c3ccccc3)c(-c3ccccc3)c2C#N)nnc1-c1ccncc1,-12,-32,4
COc1ccc(NC(=O)C(NC(=O)c2ccc(=O)[nH]c2)c2ccccc2)cc1 (stereo not drawn),-3,4,2
Cc1cccc(NC(=O)N2CCC(NC(=O)c3ccco3)CC2)c1,/,/,2
CCCNC(=O)NC(=O)COC(=O)c1ccc(S(=O)(=O)N(C)c2ccccc2OC)cc1,/,/,0
Clc1ccc(COn2c(-c3ccccc3)nc3ccccc32)cc1,-21,-24,-2
SMILES,Yeast life ext,BB579 growth dn,RAM inhibit
Cc1cc(N2C(=O)C3C4CC(c5ccccc5)C(C4)C3C2=O)no1 (stereo not drawn),/,/,1
CCSc1nc(N2CCCCC2)c2c(c1C#N)CCCC2,-6,-39,3
Cc1ccc(Cc2cnc(N3C(=N)SC(C)C3=O)s2)cc1 (stereo not drawn),/,/,2
O=C(Oc1cccc2cccnc12)c1ccco1,/,-12,-2
O=C(c1ccco1)N(CC1CCCO1)c1nc(-c2ccccc2)cs1 (stereo not drawn),-9,-44,7
O=C(NC(=S)NCc1ccccc1)c1ccccc1F,-29,1,1
CCNC(=S)N(Cc1cccs1)Cc1cc2cc(OCC)ccc2[nH]c1=O,5,-16,2
Cc1c(Br)c(C(F)(F)F)nn1CC(=O)NCc1ccccc1,-3,-30,1
COc1ccc(C(CC(=O)c2ccccc2)S(=O)(=O)c2ccc(C)cc2)cc1 (stereo not drawn),-15,-20,9.8*
N#C/C(=C\c1cccnc1)c1nc2c(s1)CCCC2,/,/,2
Cc1ccc(NCC(=O)N/N=C/c2cccc(Oc3ccccc3)c2)cc1,-6,-26,10*
CN(C(=O)COC(=O)c1nc(Cl)c(Cl)c(Cl)c1Cl)C1CCS(=O)(=O)C1 (stereo not drawn),/,/,0
Cc1oc(C(C)(C)C)cc1C(=O)Nc1cccc(/C=C\C(=O)O)c1,6,-61,6
O=C1CC(N2CCN(c3ccc(F)cc3)CC2)C(=O)N1Cc1cccs1 (stereo not drawn),-8,-61,2
Cc1cccc(NC(=O)CC2SC(=O)N(c3ccccc3)C2=O)c1 (stereo not drawn),14,50*,1
CCOc1ccc(C(=O)/C=C/Nc2ccc(S(=O)(=O)Nc3onc(C)c3C)cc2)cc1,4,-23,6

# Screening data (PubChem)
